Reference: ChEMBL document CHEMBL1121539, “Antitumor structure-activity relations. Nitrosoureas vs. L-1210 leukemia” (J Med Chem, 1980)

What was measured:
[1] = Partition coefficient (logP); format: physicochemical; details: octanol/water
In short: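 Shake partitioning between octanol and distilled water gave log P. For carboxylate substituents, log P was taken in 0.1 N NaOH, with Na+ as counterion.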

L1210 [2] = experiment: Tested for 3 log kill of leukemia cells; format: functional, Mus musculus
In short: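 L-1210 leukemia cells (10^4) were inoculated intracerebrally into BDF2 mice, and drug was given intraperitoneally. The end point was the dose giving 3 log kill, expressed as log 1/C. The value comes from one or more individual experiments.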

L1210 [3] = experiment: Toxicity against L-1210 leukemia cells in mice after intraperitoneal administration, activity is expressed as LD10; set-up: LD10: unit not given here; details: mouse, in vivo, ip

Row | Compound | logP ([1]; read-out: logP) | log(1/C) (L1210 [2]) | log(1/LD10) (L1210 [3]) | logP [1] | LD10 (L1210 [3])
1 | CC(C)(NC(=O)N(CCCl)N=O)C(=O)O | 0.91 | 0.591 | -0.049 |  | 
2 | COCC1OC(O)C(NC(=O)N(CCCl)N=O)C(OC)C1OC (stereo not drawn) | 0.8 | 1.48 | 0.682 |  | 
3 | O=NN(CCCl)C(=O)NCCCl [CARMUSTINE] |  | 1.59 | 0.718 |  | 
4 | CCC1CCC(NC(=O)N(CCCl)N=O)CC1 (stereo not drawn) | 3.84 | 1.27 | 0.445 |  | 
5 | O=NN(CCCl)C(=O)NC1CCCC(NC(=O)N(CCCl)N=O)C1 (stereo not drawn) | 2.74 | 1.41 | 0.146 |  | 
6 | O=NN(CCF)C(=O)NC1CS(=O)(=O)CS(=O)(=O)C1 | -1.48 | 1.69 | 0.626 |  | 
7 | O=NN(CCCl)C(=O)NC(C(=O)O)C1CCCCC1 (stereo not drawn) | 2.89 | 1.23 | 0.602 |  | 
8 | CC(=O)OC1OC(C)C(OC(C)=O)C(OC(C)=O)C1NC(=O)N(CCCl)N=O (stereo not drawn) | 1.32 | 1.93 | 1.21 |  | 
9 | O=NN(CCCl)C(=O)N[C@@H]1CCCC[C@@H]1Cl | 2.73 | 0.951 | 0.446 |  | 
10 | O=NN(CCCl)C(=O)NC1CCS(=O)(=O)CC1 | 0.19 | 1.93 | 1.22 |  | 
11 | CC(=O)OC1CCC(NC(=O)N(CCF)N=O)CC1 (stereo not drawn) | 1.33 | 1.4 | 0.884 |  | 
12 | O=NN(CCF)C(=O)N[C@H]1CC[C@H](C(=O)O)CC1 |  | 1.21 |  | 1.1 | 
13 | O=NN(CCCl)C(=O)NCCF | 0.95 | 0.673 | 0.49 |  | 
14 | O=NN(CCCl)C(=O)NC1CCCCCCCCCCC1 | 5.8 | 0.599 | -0.573 |  | 
15 | O=NN(CCCl)C(=O)N[C@@H]1CCC[C@@H](O)C1 | 1 | 1.44 | 0.795 |  | 
16 | CO[C@H]1CC[C@@H](NC(=O)N(CCCl)N=O)CC1 | 2.09 | 1.38 | 0.819 |  | 
17 | CC(=O)OCC1OC(NC(=O)N(CCCl)N=O)C(OC(C)=O)C(OC(C)=O)C1OC(C)=O (stereo not drawn) | 1.04 |  | 1.41 |  | 
18 | O=NN(CCCl)C(=O)NC1CCC(Cl)CC1 (stereo not drawn) | 2.66 | 1.25 | 0.738 |  | 
19 | CC1(C)CCC(NC(=O)N(CCF)N=O)CC1 | 3.13 | 1.09 | 0.674 |  | 
20 | O=NN(CCCl)C(=O)NC1C2CC3CC(C2)CC1C3 (stereo not drawn) | 3.62 | 0.854 | 0.512 |  | 

Row | Compound | logP ([1]; read-out: logP) | log(1/C) (L1210 [2]) | log(1/LD10) (L1210 [3]) | logP [1] | LD10 (L1210 [3])
21 | Cc1cc(C)c(NC(=O)N(CCCl)N=O)c(C)c1 | 3.11 | 1.58 | 0.675 |  | 
22 | CN(C)C(=O)c1ccc(NC(=O)N(CCCl)N=O)cc1 | 1.07 | 1.87 |  |  | 1.27
23 | C[C@H]1CC[C@@H](NC(=O)N(CCCl)N=O)CC1 | 3.3 |  | 0.435 |  | 
24 | CC(=O)O[C@H]1CCCC[C@H]1NC(=O)N(CCCl)N=O | 1.96 | 1.24 | 0.776 |  | 
25 | CC(=O)OC1CCC(NC(=O)N(CCCl)N=O)CC1 (stereo not drawn) | 1.66 | 1.55 | 0.813 |  | 
26 | O=NN(CCCl)C(=O)NC1CCC(Br)CC1 (stereo not drawn) | 2.67 | 1.24 | 0.571 |  | 
27 | O=NN(CCCl)C(=O)N[C@@H]1CCC[C@H](O)C1 | 1.11 | 1.28 | 0.698 |  | 
28 | O=NN(CCCl)C(=O)NC12CC3CC(CC(C3)C1)C2 | 3.62 | 1.16 | 0.664 |  | 
29 | CC1CCC(NC(=O)N(CCF)N=O)CC1 (stereo not drawn) | 2.72 | 1.16 | 0.72 |  | 
30 | CC12CC3(C)CC(C)(C1)CC(NC(=O)N(CCCl)N=O)(C2)C3 | 5.75 | 0.783 | -0.384 |  | 
31 | CCOC(=O)C1CCCC(NC(=O)N(CCCl)N=O)C1 (stereo not drawn) | 2.2 | 1.41 | 0.786 |  | 
32 | CC(=O)O[C@@H]1[C@@H](OC(C)=O)[C@H](OC(C)=O)CO[C@H]1NC(=O)N(CCCl)N=O | 0.82 | 1.91 | 1.25 |  | 
33 | COC(=O)[C@H]1CC[C@H](NC(=O)N(CCCl)N=O)CC1 | 1.89 |  | 1.05 |  | 
34 | NC(=O)N(CCCl)N=O | 0.57 | 1.05 | 1.43 |  | 
35 | O=NN(CCCl)C(=O)N[C@H]1CC[C@@H](CC(=O)O)CC1 | 2.22 | 1.35 | 0.701 |  | 
36 | O=NN(CCCl)C(=O)NC1CCCC1 | 2.19 | 0.74 | 0.215 |  | 
37 | C[C@H]1S(=O)(=O)C[C@H](NC(=O)N(CCCl)N=O)CS1(=O)=O | -0.53 | 1.89 | 0.801 |  | 
38 | O=NN(CCCl)C(=O)NC1CCC(CC2CCC(NC(=O)N(CCCl)N=O)CC2)CC1 (stereo not drawn) | 6.07 | 1.36 | 0.283 |  | 
39 | CC(NC(=O)N(CCCl)N=O)C(=O)O (stereo not drawn) | 0.5 | 0.918 | 0.511 |  | 
40 | O=NN(CCCl)C(=O)NC1CS(=O)(=O)CS(=O)(=O)C1 | -0.9 | 1.9 | 0.842 |  | 

Row | Compound | logP ([1]; read-out: logP) | log(1/C) (L1210 [2]) | log(1/LD10) (L1210 [3]) | logP [1] | LD10 (L1210 [3])
41 | C[C@H]1CCC[C@H](NC(=O)N(CCCl)N=O)C1 |  | 1.09 |  | 3.3 | 0.352
42 | C[C@H]1CC[C@H](NC(=O)N(CCCl)N=O)CC1 |  | 1.55 | 0.771 |  | 
43 | O=NN(CCCl)C(=O)NC1CCC(CCl)CC1 (stereo not drawn) | 3.01 | 1.27 | 0.658 |  | 
44 | CC1SCC(NC(=O)N(CCCl)N=O)CS1 (stereo not drawn) | 2.49 | 1.61 | 1 |  | 
45 | CO[C@H]1CC[C@H](NC(=O)N(CCCl)N=O)CC1 | 2.09 | 1.44 | 0.841 |  | 
46 | CC1CC(O)C(NC(=O)N(CCCl)N=O)C(O)C1 (stereo not drawn) | 0.69 |  | 1.12 |  | 
47 | COC1OC(COC(C)=O)C(OC(C)=O)C(NC(=O)N(CCCl)N=O)C1OC(C)=O (stereo not drawn) | 0.67 |  | 1.06 |  | 
48 | O=NN(CCF)C(=O)NC1CSCSC1 | 1.54 | 1.78 | 0.802 |  | 
49 | O=NN(CCCl)C(=O)N[C@H]1CCCC[C@@H]1Cl |  | 1.34 | 0.672 |  | 
50 | O=NN(CCF)C(=O)NCCF | 0.38 | 1.6 | 1.37 |  | 
51 | O=NN(CCCl)C(=O)NC1CCSc2ccccc21 (stereo not drawn) | 2.91 | 1.4 | 0.585 |  | 
52 | O=NN(CCCl)C(=O)NC1CCCCC1 [LOMUSTINE] |  | 1.25 | 0.613 |  | 
53 | O=NN(CCCl)C(=O)NC1CCC(=O)NC1=O (stereo not drawn) |  | 1.8 | 1.16 |  | 
54 | O=NN(CCCl)C(=O)NC1CCC(NC(=O)N(CCCl)N=O)CC1 (stereo not drawn) | 3.57 |  | 0.66 |  | 
55 | O=NN(CCF)C(=O)NC1CCCCCCCCCCC1 | 5.22 |  | 0.496 |  | 
56 | CC(=O)OCC1OCC(NC(=O)N(CCCl)N=O)C(OC(C)=O)C1OC(C)=O (stereo not drawn) | 1.87 | 1.79 |  |  | 
57 | O=NN(CCCl)C(=O)N[C@H]1CC[C@@H](O)CC1 |  | 1.36 | 0.735 |  | 
58 | O=NN(CCCl)C(=O)NC1C(O)CCCC1O (stereo not drawn) | 0.16 |  | 1.17 |  | 
